Source: ChEMBL document CHEMBL4665829, “Synthesis, Structure-Activity Relationship, and Antimalarial Efficacy of 6-Chloro-2-arylvinylquinolines” (J Med Chem, 2020)
Active and inactive are the calls of the source. The calls are words filed in the database; no cut-off is given here.

Key:
HepG2 = assay: Cytotoxicity against human HepG2 cells assessed as reduction in cell viability after 48 hrs by MTS assay; type: cell-based; conditions: HepG2, 48 h
How it was run: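 HepG2 cells were seeded at 2250 per well and grown 24 h at 37 °C, 5% CO₂. Serial dilutions starting at 25 μM were added for a further 48 h. MTS was then added for 3 h at 37 °C and absorbance read at 490 nm. EC₅₀ came from nonlinear dose–response fits.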

[1] = Intrinsic clearance in mouse liver microsomes assessed as parent compound at 1 uM after 60 mins in presence of NADPH by LC-MS analysis; type: ADME, Microsome
How it was run: (§1)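 Mouse liver microsomes (0.5 mg/mL final protein) in 0.1 M phosphate, pH 7.4, with compound at 1 μM, 37 °C with shaking. Aliquots were quenched in cold acetonitrile and centrifuged; LC–MS gave parent peak area at 60 min relative to 0 min.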

[2] = Selectivity index, ratio of EC50 for cytotoxicity against human HepG2 cells to antiplasmodial activity against chloroquine-resistant Plasmodium falciparum Dd2; type: toxicity, cell-based; conditions: read-out: Ratio EC50
Plasmodium falciparum [3] = assay: Antiplasmodial activity against chloroquine-sensitive Plasmodium falciparum 3D7 infected in human erythrocytes assessed as reduction in microbial growth after 72 hrs by SYBR green I staining based fluorescence assay; type: functional, organism-based; conditions: 3D7, Erythrocyte
How it was run: (§2)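 SYBR Green I assay: twofold serial dilutions on P. falciparum cultures at 1% parasitemia, 1% hematocrit, 37 °C, 5% CO₂, 72 h, max 0.1% DMSO. DMSO and CQ as growth and inhibition controls. Plates frozen at −80 °C, thawed, lysed in Tris/saponin/EDTA/Triton buffer with 0.01% SYBR Green I, 1 h dark at room temperature. Fluorescence read at 485 ex/530 em. EC50 by nonlinear dose–response fit.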

[4] = Half life in mouse liver microsomes at 1 uM after 60 mins in presence of NADPH by LC-MS analysis; type: ADME, Microsome; conditions: 1 h; how it was run: as §1
[5] = Stability of compound in mouse liver microsomes assessed as parent compound remaining at 1 uM after 60 mins in presence of NADPH by LC-MS analysis; type: ADME, Microsome; conditions: 1 h; how it was run: as §1
Plasmodium falciparum [6] = assay: Antiplasmodial activity against chloroquine-resistant Plasmodium falciparum Dd2 infected in human erythrocytes assessed as reduction in microbial growth after 72 hrs by SYBR green I staining based fluorescence assay; type: functional, organism-based; conditions: Dd2, Erythrocyte; how it was run: as §2
[7] = Resistant index, ratio of EC50 for antiplasmodial activity against chloroquine-resistant Plasmodium falciparum Dd2 to antiplasmodial activity against chloroquine-sensitive Plasmodium falciparum 3D7; type: functional
Plasmodium falciparum [8] = assay: Antiplasmodial activity against late trophozoite synchronized chloroquine-resistant Plasmodium falciparum Dd2 reduction in microbial growth at 6.6 nM measured after 12 hrs by Giemsa staining-based microscopic analysis; type: functional, organism-based
How it was run: (§3)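 Dd2 cultures tightly synchronized by magnetic separation and sorbitol were dosed at 5 × EC50 at 6, 18, 30 or 42 h post-invasion. Controls: DHA 50 nM, atovaquone 6.6 nM, DMSO 0.1%. Sampled every 12 h for Giemsa thin smears and for flow cytometry: glutaraldehyde/paraformaldehyde fixation, Triton permeabilization, RNAse, 500 nM YOYO-1, 500,000 events/sample. Three independent biological replicates.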

Plasmodium falciparum [9] = assay: Antiplasmodial activity against late trophozoite synchronized chloroquine-resistant Plasmodium falciparum Dd2 reduction in microbial growth at 6.6 nM measured after 12 hrs by YOYO-1 staining-based flow cytometric analysis; type: functional, organism-based; how it was run: as §3
Plasmodium falciparum [10] = assay: Parasiticidal activity against chloroquine-resistant Plasmodium falciparum Dd2 infected in RBC assessed as reduction in parasitemia at 6.6 nM incubated for 48 hrs followed by compound washout and then incubated for 96 hrs by Giemsa staining based microscopic analysis; type: functional, organism-based
How it was run: (§4)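 Controls: 0.15% DMSO, DHA 50 nM, atovaquone 6.6 nM. Drug removed by three RPMI washes, then parasitemia followed daily for 96 h by Giemsa thin smears. Three independent biological replicates.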

Plasmodium berghei [11] = assay: Antiplasmodial activity against Plasmodium berghei ANKA expressing luciferase infected in Swiss Webster mouse at 25 mg/kg, po for 5 days using monophosphate salt form of compound by luminescence based assay; type: functional, organism-based; conditions: time 5.0 day
How it was run: (§5)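 Female Swiss Webster mice got 10³ RBC infected with luciferase-expressing P. berghei ANKA. From 48 h post-infection, groups of five were gavaged once daily for 5 days in 2% methylcellulose/0.5% Tween 80, against a vehicle control. On day 7, mice received 150 mg/kg D-luciferin in PBS, and bioluminescence was imaged by IVIS as a measure of parasite load.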

Plasmodium falciparum [12] = assay: Antiplasmodial activity against synchronous gametocyte late stage of Plasmodium falciparum 3D7 harboring luc7 incubated for 72 hrs by ONE-Glo luciferase assay; type: functional, organism-based; conditions: 3D7, 72 h
How it was run: (§6)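 Gametocytes of P. falciparum 3D7 luc7 induced by nutrient starvation, cultured in heparin medium to remove asexual stages, Percoll-purified as early (II–III) or late (IV–V) stage. 50,000 gametocytes/well exposed 72 h to a 19-point gradient, 0.038 nM–10 μM. ONE-Glo luciferase read after 5 min. EC50 by nonlinear curve fit; three experiments.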

Plasmodium falciparum [13] = assay: Antiplasmodial activity against late trophozoite synchronized chloroquine-resistant Plasmodium falciparum Dd2 reduction in microbial growth at 5 times of EC50 after 12 hrs by Giemsa staining-based microscopic analysis; type: functional, organism-based; how it was run: as §3
Plasmodium falciparum [14] = assay: Antiplasmodial activity against late trophozoite synchronized chloroquine-resistant Plasmodium falciparum Dd2 reduction in microbial growth at 5 times of EC50 after 12 hrs by YOYO-1 staining-based flow cytometric analysis; type: functional, organism-based; how it was run: as §3
Plasmodium falciparum [15] = assay: Antiplasmodial activity against synchronous gametocyte early stage of Plasmodium falciparum 3D7 harboring luc7 incubated for 72 hrs by ONE-Glo luciferase assay; type: functional, organism-based; conditions: 3D7, 72 h; how it was run: as §6
Plasmodium berghei [16] = assay: Antiplasmodial activity against Plasmodium berghei ANKA expressing luciferase infected in Swiss Webster mouse at 100 mg/kg, po for 5 days using monophosphate salt form of compound by luminescence based assay; type: functional, organism-based; conditions: time 5.0 day; how it was run: as §5
Plasmodium falciparum [17] = assay: Parasiticidal activity against chloroquine-resistant Plasmodium falciparum Dd2 infected in RBC assessed as reduction in parasitemia at 5 times of EC50 incubated for 6 to 48 hrs followed by compound washout and then incubated for 96 hrs by Giemsa staining based microscopic analysis; type: functional, organism-based; conditions: time hrs 6-48; how it was run: as §4
Hemozoin [18] = assay: Inhibition of beta-hematin formation after 16 hrs by inverted microscopic analysis; conditions: dose microM 12.5-200, time 16.0 hrs
How it was run: (§7)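 Hemin (2 mM stock in 0.1 M NaOH; 100 μM final), propionate buffer pH 5.2 and sonicated phosphatidylcholine were incubated with a compound concentration series for 16 h at 37 °C with gentle shaking. Crystals were imaged by inverted microscope before quenching with 7.5% SDS in bicarbonate, pH 9.1. Free hemin was measured at 405 nm against a 0–16 μM calibration. Three independent experiments.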

Hemozoin [19] = assay: Inhibition of beta-hematin formation at 12.5 to 200 uM after 16 hrs by inverted microscopic analysis; conditions: dose microM 12.5-200, time 16.0 hrs; how it was run: as §7
[20] = Drug level in mouse liver microsomes treated with 6-chloro-N-(4-morpholinobutyl)-2-(2-(pyridin-4-yl)vinyl)quinolin-4-amine measured up to 60 mins by LC-MS analysis; type: ADME, Microsome; conditions: 1 h
How it was run: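 Microsomal incubations: mouse liver microsomes at 0.5 mg/mL, 1 μM compound, pH 7.4 phosphate, 37 °C, NADPH-regenerating system. The metabolite mixture was analysed by LC–MS after 15, 30 and 60 min.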

## Fc1ccc(/C=C/c2cc(NCCCCN3CCOCC3)c3cc(Cl)ccc3n2)cc1
HepG2
  EC50: 3550 nM
[1]
  CLH: 62.4 µL/min/mg
[2]
  selectivity ratio: 1480
Plasmodium falciparum [3]
  EC50: 6.9 nM
[4]
  t1/2: 22.2 min
[5]
  Stabilty: 15.4%
Plasmodium falciparum [6]
  EC50: 2.4 nM
[7]
  Ratio EC50: 0.3

## O=C1C(O)=C([C@H]2CC[C@H](c3ccc(Cl)cc3)CC2)C(=O)c2ccccc21
Plasmodium falciparum [8]
  Activity: inactive
Plasmodium falciparum [9]
  Activity: inactive
Plasmodium falciparum [10]
  Activity: Active

## FC(F)(F)c1ccc(/C=C/c2cc(NCCCCN3CCOCC3)c3cc(Cl)ccc3n2)cc1
HepG2
  EC50: 10200 nM
[1]
  CLH: 21.4 µL/min/mg
[2]
  selectivity ratio: 332
Plasmodium falciparum [3]
  EC50: 73.8 nM
[4]
  t1/2: 64.9 min
[5]
  Stabilty: 52.7%
Plasmodium falciparum [6]
  EC50: 30.7 nM
[7]
  Ratio EC50: 0.4

## CN1CCN(CCNc2cc(/C=C/c3ccc(F)cc3)nc3ccc(Cl)cc23)CC1
HepG2
  EC50: 3200 nM
Plasmodium berghei [11]
  Activity: inactive
Plasmodium falciparum [12]
  EC50: 2500 nM
Plasmodium falciparum [13]
  Activity: Active
[1]
  CLH: 23 µL/min/mg
Plasmodium falciparum [14]
  Activity: Active
[2]
  selectivity ratio: 209
Plasmodium falciparum [15]
  EC50: 910 nM
Plasmodium falciparum [3]
  EC50: 15.7 nM
[4]
  t1/2: 60.3 min
Plasmodium berghei [16]
  Activity: Active
Plasmodium falciparum [17]
  Activity: Active
[5]
  Stabilty: 50.2%
Plasmodium falciparum [6]
  EC50: 15.3 nM
Hemozoin [18]
  inhibition: Dose-dependent effect
[7]
  Ratio EC50: 1

## Clc1ccc2nc(/C=C/c3ccncc3)cc(NCCCCN3CCOCC3)c2c1
HepG2
  EC50: 5670 nM
[1]
  CLH: 96.2 µL/min/mg
[2]
  selectivity ratio: 561
Plasmodium falciparum [3]
  EC50: 20.8 nM
[4]
  t1/2: 14.4 min
[5]
  Stabilty: 5.6%
Plasmodium falciparum [6]
  EC50: 9.9 nM
[7]
  Ratio EC50: 0.5

## CCN(CC)CCCC(C)Nc1ccnc2cc(Cl)ccc12 (stereo unspecified) [CHLOROQUINE]
HepG2
  EC50: 10400 nM
Plasmodium falciparum [3]
  EC50: 17.8 nM
Plasmodium falciparum [6]
  EC50: 174 nM
Hemozoin [19]
  inhibition: Active

## Fc1ccc(/C=C/c2cc(NCCCCN3CCOCC3)c3cc(Cl)ccc3n2)cc1F
HepG2
  EC50: 10400 nM
[1]
  CLH: 53.7 µL/min/mg
[2]
  selectivity ratio: 241
Plasmodium falciparum [3]
  EC50: 27.6 nM
[4]
  t1/2: 25.8 min
[5]
  Stabilty: 19.9%
Plasmodium falciparum [6]
  EC50: 25.5 nM
[7]
  Ratio EC50: 0.9

## NCCCCNc1cc(/C=C/c2ccncc2)nc2ccc(Cl)cc12
[20]
  Drug uptake: Active

## CN(C)CCNc1cc(/C=C/c2ccncc2)nc2ccc(Cl)cc12
HepG2
  EC50: 6110 nM
[1]
  CLH: 62.2 µL/min/mg
[2]
  selectivity ratio: 212
Plasmodium falciparum [3]
  EC50: 56.6 nM
[4]
  t1/2: 22.3 min
[5]
  Stabilty: 15.5%
Plasmodium falciparum [6]
  EC50: 28.8 nM
[7]
  Ratio EC50: 0.5

## CN(C)c1ccc2nc3ccc(N(C)C)cc3[s+]c2c1 [METHYLENE BLUE ANHYDROUS]
Plasmodium falciparum [12]
  EC50: 107 nM
Plasmodium falciparum [15]
  EC50: 74.7 nM
